Our source for the IC50 and MIC values is ChEMBL document CHEMBL3352204, “Cytotoxic and Antibacterial Quinone Sesquiterpenes from a Myrothecium Fungus” (J Nat Prod, 2014).

In test [1] the test system is A549. Briefly: Cytotoxicity against human A549 cells assessed as inhibition of cell growth after 72 hrs by MTT assay. The test is classed as functional, cell-based. The following applies: A549, 72 h. The procedure, abridged:
(§1)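 Cells grown in RPMI-1640 with 10% FBS at 37 °C under 5% CO2, seeded at 5 × 10^4 cells/mL and allowed about 24 h to attach. Medium was replaced and compound in DMSO added at final 0.016–50 μg/mL (5-fold steps), in quadruplicate, for 72 h. MTT was then given for 4 h, formazan dissolved in DMSO and OD read at 570 nm. IC50 obtained by nonlinear logistic regression.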
In general terms: Tetrazolium assays rely on reduction of a dye to a coloured formazan, in cell work by metabolically active cells.

Test [2] deals with Escherichia coli. Briefly: Antibacterial activity against Escherichia coli ATCC 8739 after 7 hrs by Alamar Blue assay. It counts as functional, organism-based. The procedure, abridged: (§2)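 Strains kept in 20% glycerol at −80 °C, grown in MHB 12 h at 37 °C with shaking at 150 rpm, then adjusted to 1 × 10^5 CFU/mL in MHB. Suspension held Alamar Blue (8% v/v) and 2-fold diluted compound in DMSO (4% v/v), final 1.562–100 μg/mL, in triplicate. Incubated 7 h at 37 °C in the dark. MIC is the lowest concentration whose well stays blue.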
On the technique in general: Resazurin is reduced to fluorescent resorufin, in cell work by metabolically active cells.

For test [3], the system named is HeLa. In words: Cytotoxicity against human HeLa cells assessed as inhibition of cell growth after 72 hrs by MTT assay. The test is classed as functional, cell-based. Summed up: as §1
For test [4], the system named is Bacillus cereus. In words: Antibacterial activity against Bacillus cereus CMCC 63302 after 7 hrs by Alamar Blue assay. It counts as functional. Particulars: CMCC 63302, 7 h. Summed up:
as §2

Test [5] deals with Salmonella typhimurium. In words: Antibacterial activity against Salmonella typhimurium CMCC 50115 after 7 hrs by Alamar Blue assay. It counts as functional, organism-based. Particulars: Salmonella enterica subsp. enterica serovar Typhimurium. The procedure, abridged: as §2
Test [6] relates to HepG2. Briefly: Cytotoxicity against human HepG2 cells assessed as inhibition of cell growth after 72 hrs by MTT assay. It counts as functional, cell-based. The following applies: HepG2, 72 h. Summed up: as §1
In test [7] the test system is Shigella dysenteriae. In words: Antibacterial activity against Shigella dysenteriae CMCC 51252 after 7 hrs by Alamar Blue assay. The test is classed as functional, organism-based.
In test [8] the test system is Staphylococcus aureus. In words: Antibacterial activity against Staphylococcus aureus ATCC 6538 after 7 hrs by Alamar Blue assay. The test is classed as functional. Particulars: ATCC 6538, 7 h. Summed up:
as §2

In brackets after ≈: the same amount, converted by molar mass. Activity calls are given as the source filed them. No cut-off for these calls is given here.

A word on the IC50: it is the point on the concentration scale where inhibition reaches its midpoint. As a reminder, the MIC is the lowest concentration that inhibits growth of the organism. On to `C=C1CC[C@H]2[C@](C)(CO)CCC[C@]2(C)[C@H]1C[C@]12O[C@H]1[C@@H](O)C(CO)=C(Cl)C2=O`, for which the IC50 in test [1] was 8 µM; in test [3], 7.9 µM; in test [6], 15.2 µM. The MIC result in test [2], in test [5] and in test [7] was “inactive” each time. The MIC was 25 µg/mL (≈ 60.8 µM) in test [4] and 12.5 µg/mL (≈ 30.4 µM) in test [8].
As for `C=C1CC[C@H]2[C@](C)(CO)CCC[C@]2(C)[C@H]1CC1=C(O)C(=O)[C@](O)(CO)[C@H](O)[C@H]1O`, the IC50 in test [1], in test [3] and in test [6] was more than 50 µM throughout. Besides, the MIC entry in test [2], in test [5] and in test [7] was “inactive” throughout. Besides, the minimum inhibitory concentration (MIC) in test [4] and in test [8] was more than 100 µg/mL in each case.
`NC[C@H]1O[C@H](O[C@H]2[C@H](O)[C@@H](O[C@H]3O[C@H](CO)[C@@H](O)[C@H](N)[C@H]3O)[C@H](N)C[C@@H]2N)[C@H](O)[C@@H](O)[C@@H]1O` [KANAMYCIN]: in test [4], the MIC was 6.25 µg/mL (≈ 12.9 µM).
On to `C=C1CC[C@H]2[C@](C)(CO)CCC[C@]2(C)[C@H]1C[C@]12O[C@H]1[C@@H](O)C(CO)=CC2=O`, for which the IC50 is 39.8 µM in test [1], 29.3 µM in test [3] and 48.5 µM in test [6]. The MIC entry in test [2], in test [5] and in test [7] was “inactive” throughout. Also, the minimum inhibitory concentration (MIC) in test [4] was 100 µg/mL (≈ 266 µM); in test [8], 50 µg/mL (≈ 133 µM).
Consider `COc1cccc2c1C(=O)c1c(O)c3c(c(O)c1C2=O)C[C@@](O)(C(=O)CO)C[C@@H]3O[C@H]1C[C@H](N)[C@H](O)[C@H](C)O1` [DOXORUBICIN], for which the IC50 in test [1] was 0.69 µM; in test [3], 0.47 µM.
As for `C=C1CC[C@H]2[C@](C)(CO)CCC[C@]2(C)[C@H]1C[C@@]12O[C@@H]1[C@@H](O)C(CO)=CC2=O`, the figures for the concentration for half-maximal inhibition (IC50) in test [1], in test [3] and in test [6] were 41.5 µM, 35.9 µM and 34.2 µM, respectively. The MIC result in test [2], in test [5] and in test [7] was “inactive” throughout. Also, the MIC worked out at 100 µg/mL (≈ 266 µM) in test [4] and 50 µg/mL (≈ 133 µM) in test [8].
For `C=C1CC[C@H]2[C@](C)(COC(C)=O)CCC[C@]2(C)[C@H]1C[C@@]12O[C@@H]1[C@@H](O)C(CO)=CC2=O`, the IC50 in test [1] was found to be 18 µM; in test [3], 19.6 µM; in test [6] it was 27.8 µM. Besides, the MIC result in test [2], in test [5] and in test [7] was “inactive” each time. Also, the minimum inhibitory concentration (MIC) in test [4] is more than 100 µg/mL; in test [8], 50 µg/mL (≈ 119 µM).
`C=C1CC[C@H]2[C@](C)(COC(C)=O)CCC[C@]2(C)[C@H]1C[C@]12O[C@H]1[C@H](O)C(CO)=CC2=O`: the values for the concentration for half-maximal inhibition (IC50) in test [1], in test [3] and in test [6] were 29.4 µM, 19.2 µM and 37.8 µM, respectively. Also, the MIC result in test [2], in test [5] and in test [7] was “inactive” each time. Besides, the results for the minimum inhibitory concentration (MIC) in test [4] and in test [8] were more than 100 µg/mL and 100 µg/mL (≈ 239 µM), respectively.
As for `C[C@@]1(CO)CCC[C@]2(C)[C@H]3C[C@@]45O[C@@H]4C(=O)[C@]4(CO)O[C@@H]4[C@]5(O)CC3=CC[C@@H]12` [HYMENOPSIN B], the results for the IC50 in test [1], in test [3] and in test [6] were 1.3 µM, 4.5 µM and 3.2 µM, respectively. The MIC result in test [2], in test [5] and in test [7] was “inactive” throughout. Besides, the MIC in test [4] and in test [8] was more than 100 µg/mL each time.
Molecule `CC(C)(O/N=C(\C(=O)N[C@@H]1C(=O)N2C(C(=O)[O-])=C(C[n+]3ccccc3)CS[C@H]12)c1csc(N)n1)C(=O)O` [CEFTAZIDIME] gave an MIC in test [8] of 12.5 µg/mL (≈ 22.9 µM).
